About 300 (0.091%) of roughly 330,000 compounds were called active. Only a selection was taken, and actives are over-represented in it overall. Unmarked numbers belong to inactive results.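 Rule for the calls: active = percent activation above the screen-wide mean plus 3 SD (cut at about 25% in these data); inactive = the rest.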

Caspase-7 (Homo sapiens), sequence (P55210 whole entry D23A/D198A/D206A): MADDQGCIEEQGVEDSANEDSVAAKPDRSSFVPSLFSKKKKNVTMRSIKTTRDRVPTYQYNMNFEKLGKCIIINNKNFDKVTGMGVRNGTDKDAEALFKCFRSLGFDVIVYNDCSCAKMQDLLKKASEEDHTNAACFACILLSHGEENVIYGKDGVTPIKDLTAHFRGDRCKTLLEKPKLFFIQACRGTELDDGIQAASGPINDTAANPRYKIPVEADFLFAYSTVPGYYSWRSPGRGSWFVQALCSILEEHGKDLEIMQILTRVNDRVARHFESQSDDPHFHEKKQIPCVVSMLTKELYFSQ

In this assay the target is Caspase-7 (Homo sapiens) (UniProt P55210). Nature of the assay: activation of procaspase-7 enzyme – biochemical, absorbance, HTS, human, counter-screen for procaspase-3 activator project, primary screen (AID 463210). Particulars: recombinant procaspase-7, Ac-DEVD-pNA absorbance 405 nm; at 8.5 µM; stronger effect = higher value; D23A/D198A/D206A triple mutant, cannot self-cleave; scale: DMSO 0, 5 µM enzyme 100. The gist of the method:
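buffer or medium = Zinc-free HEPES/NaCl buffer, pH 7.4 | material = Procaspase-7 triple mutant (PC-7 D3A) | input = 2 µM procaspase-7 mutant as dispensed | signal = Epi-absorbance of released pNA at 405 nm, two timepoints | timing = 1 h preincubation, 2 h reaction | replicates = singlicate compound testing | evaluation = % activation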
With `COc1ccccc1N1CCN(C(=O)c2cn(-c3ccccc3)nc2-c2cccnc2)CC1`, the activation was 6.33%. The same measure for `O=C(NC1CCCC1)C(c1ccco1)N(C(=O)c1csnn1)c1ccccc1` (configuration not stated): 6.3%; for `Nc1c(-c2cccc(Cl)c2)cnn1-c1cccc([N+](=O)[O-])c1`: -13%.

`COC(=O)CC1=NN(c2nc(C)cc(C)n2)C(=O)C1`: the activation is 2.23%. For `Cc1ccc(S(=O)(=O)NCC(=O)N(CC(=O)NCC2CCCO2)c2cccc(F)c2)cc1` (configuration not stated), the activation is -1.1%. With `COc1ccc(C2=NS(=O)(=O)N(C)C(C(=O)N(C)Cc3ccccc3)=C2)cc1`, the activation is 1.33%. As to `O=C(NCCS(=O)(=O)N1CCN(c2ccccc2F)CC1)c1ccc(Br)o1`, the activation is 10.8%. Turning to `CC1(C)Cc2c(sc(NC(=O)C(=O)NCC3CCCO3)c2C(=O)O)CO1` (configuration not stated), the activation is 1.97%. For the molecule `Cc1cc(Cl)c2oc(C(=O)N3CCC(O)(c4ccccc4)CC3)c(C)c2c1`, the activation was -0.4%. As for `CSCCC(NS(=O)(=O)c1ccc(C)cc1)C(=O)N1CCCC1` (configuration not stated), the figure is 0.13%; as for `N#Cc1ccccc1CN1C(=O)S/C(=C/c2cccn2-c2cccc(C(=O)O)c2)C1=O`, -18.8%; as for `CCCCn1c(-c2cccc(C)c2)nc2cc3[nH]c(=O)c(C(C)C)nc3cc21`, 11.3%.

For the molecule `CSCCC(NS(=O)(=O)c1ccc(C)cc1)C(=O)NCCc1c[nH]c2ccccc12` (configuration not stated), the activation was -0.01%. For `COc1ccccc1N1CCN(C(=O)c2ccc(NC3=NC4CS(=O)(=O)CC4S3)cc2)CC1` (configuration not stated), the activation is 5.2%. The same measure for `CCN(CCNC(=O)C1=C(C)C(=O)OC12CCC(C)CC2)c1ccccc1` (configuration not stated): -6.83%; for `COc1ccc(CN(C)Cc2nc3cc(OC)c(OC)cc3c(=O)[nH]2)c(OC)c1`: 4.38%. The same measure for `CC(C)C[C@@H](COc1ccccc1)N1CCN(CC(C)C)CCC1=O`: -4.75%. As for `COc1ccc(COCCN2CCN(S(=O)(=O)c3ccccc3)CCC2=O)cc1`, the figure is -12.7%; as for `CCOC(=O)Cn1c2c(c(-c3ccccc3OC)cc1=O)CCCC2`, 0.27%; as for `CCOC(=O)N1CCN(C(=O)c2ccccc2SCC(=O)NCC2CCCCC2)CC1`, -1.95%. `O=C(NCCCO)/C(=C\C=C\c1ccccc1)NC(=O)c1ccccc1Cl`: the activation was 0.01%. The same measure for `COC(=O)c1ccc(CN2CCN(CCCc3ccccc3)C(CCO)C2)cc1` (configuration not stated): 2.25%. On to `COc1ccc(OC)c(S(=O)(=O)Nc2cccc(-c3ccc4nncn4n3)c2)c1`, for which the activation is 5.81%. For `CCOC(=O)C1=C(CN2CCc3ccccc32)NC(=O)NC1c1cc(C)ccc1C` (configuration not stated), the activation was 1.19%. Consider `Cc1ccc(S(=O)(=O)N2C[C@@H]3CCCC[C@@H]3[C@@H](C)[C@H]2c2cn(Cc3ccccc3)c3ccc(F)cc23)cc1`, for which the activation was 6.02%. On to `Cc1[nH]n(C(N)=S)c(=O)c1N=Nc1ccc(Cl)cc1Cl`, for which the activation was -4.08%. The same measure for `COc1ccc(Nc2ncnc3sc(-c4ccccc4)cc23)c(OC)c1`: 47.3% (active); for `CC(C)C(c1nnnn1C(C)(C)C)N1CCN(Cc2cccnc2)CC1` (configuration not stated): -6.66%. As for `O=C(O)CCS(=O)(=O)c1ccc(-c2ccccc2)cc1`, the figure is 6.38%. As for `COc1cc(N=Cc2c(O)c3ccccc3oc2=O)c(OC)cc1Cl`, the figure is 14.3%; as for `CC(CCc1ccccc1)NC(=O)COC(=O)c1ccc(F)cc1` (configuration not stated), 4.27%; as for `CCOc1cc(C(=O)N2CCc3cc(OC)c(OC)cc3C2)ccc1OC(F)F`, 10.5%. As to `Cc1nccn1CCC1CCCCN1C(=O)CCc1nnc(-c2ccsc2)o1` (configuration not stated), the activation was 0.42%.

`CCOC(=O)/C=C/c1ccc(C(F)(F)F)cc1S(=O)(=O)NC(C)(C)C`: the activation is 2.37%. Regarding `CCc1c(C)c2ccc(OC3CCCCC3=O)cc2oc1=O` (configuration not stated), the activation was 4.02%. On to `CC1CCN(C(=O)Cn2nnnc2CN2CCOCC2)CC1`, for which the activation was 0.88%. With `COc1ccccc1N1N=C(c2cccs2)CC1c1ccccc1` (configuration not stated), the activation was -22.6%. As for `COc1ccccc1CNC(=O)CN1CCC(n2cnc3cc(F)ccc32)CC1`, the figure is -8.61%; as for `CNS(=O)(=O)c1cccc(C(=O)NCC2CCCCC2)c1`, 1.69%.

Take `O=C(O)CCN(Cc1ccccc1)S(=O)(=O)c1c(Cl)cccc1Cl`: the activation was 3.54%.

In the case of `Cc1cccc(N2CC(C)Cn3c2nc2c3c(=O)n(CC(=O)OCc3ccccc3)c(=O)n2C)c1` (configuration not stated), the activation is 1.17%. Turning to `CCCCCc1nnc(NC(=O)c2ccc(=O)n(C)n2)s1`, the activation was 9.59%.

Values taken from PubChem BioAssay AID463210 (The Scripps Research Institute Molecular Screening Center, 2010).
